The results in this text go back to ChEMBL document CHEMBL3046951, “Volatile constituents from the leaves of Callicarpa japonica Thunb. and their antibacterial activities” (2004).

Holding throughout (format): functional
For test [1], the system named is Escherichia coli. Description: Antimicrobial activity against Escherichia coli O157:H7 ATCC 43894 assessed as growth inhibition rate at 1.2 mg/l after 72 hr by spectrophotometry. Particulars: O157:H7 ATCC 43894, 72 h, read-out: GI.
For test [2], the system named is Salmonella typhimurium. Description: Antimicrobial activity against Salmonella enterica subsp. enterica serovar Typhimurium ATCC 14028 assessed as growth inhibition rate at 1.2 mg/l after 72 hr by spectrophotometry. The conditions noted are these: ATCC 14028, 72 h, read-out: GI. The essentials:
(§1)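 Authentic volatiles (>95% purity; 2,4-heptadienal 90%) tested against 18 h subcultures. Growth media: E. coli O157:H7 and S. aureus in tryptic soy broth at 37 °C; L. monocytogenes in tryptic soy broth at 30 °C; V. parahaemolyticus in tryptic soy broth + 3% NaCl at 37 °C; S. typhimurium in nutrient broth at 30 °C. Bioscreen C OD every 24 h for 72 h versus 10% Tween 80 control.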

The subject of test [3] is Bacillus cereus. The experiment in a line: Antimicrobial activity against Bacillus cereus ATCC 11778 assessed as growth inhibition rate at 1.2 mg/l after 72 hr by spectrophotometry. Particulars: ATCC 11778, 72 h, read-out: GI. The method in brief: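 Pure volatile compounds (>95% purity; 2,4-heptadienal 90%) identified in the leaf extract were tested against B. cereus ATCC 11778 in nutrient broth at 30 °C. The inoculum was grown 24 h, then subcultured (0.1 mL into 9.9 mL) for 18 h. Optical density was read in a Bioscreen C every 24 h for 72 h against a 10% Tween 80 control.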

Test [4] has as its system Listeria monocytogenes. Description: Antimicrobial activity against Listeria monocytogenes ATCC 19111 assessed as growth inhibition rate at 1.2 mg/l after 72 hr by spectrophotometry. The conditions noted are these: ATCC 19111, 72 h, read-out: GI. The essentials: as §1
Test [5] concerns Staphylococcus aureus. The experiment in a line: Antimicrobial activity against Staphylococcus aureus ATCC 25923 assessed as growth inhibition rate at 1.2 mg/l after 72 hr by spectrophotometry. Particulars: ATCC 25923, 72 h, read-out: GI. The essentials: as §1
Test [6] relates to Vibrio parahaemolyticus. Description: Antimicrobial activity against Vibrio parahaemolyticus ATCC 33844 assessed as growth inhibition rate at 1.2 mg/l after 72 hr by spectrophotometry. Particulars: ATCC 33844, 72 h, read-out: GI. The method in brief:
as §1

In test [7] the test system is Vibrio parahaemolyticus. The experiment in a line: Antimicrobial activity against Vibrio parahaemolyticus ATCC 33844 assessed as growth inhibition rate at 143.24 mg/l after 72 hr by spectrophotometry. The conditions noted are these: ATCC 33844, 72 h, read-out: GI.
In test [8] the test system is Escherichia coli. Description: Antimicrobial activity against Escherichia coli O157:H7 ATCC 43894 assessed as growth inhibition rate at 143.24 mg/l after 72 hr by spectrophotometry. The conditions noted are these: O157:H7 ATCC 43894, 72 h, read-out: GI.
Test [9] has as its system Bacillus cereus. The experiment in a line: Antimicrobial activity against Bacillus cereus ATCC 11778 assessed as growth inhibition rate at 143.24 mg/l after 72 hr by spectrophotometry. Particulars: ATCC 11778, 72 h, read-out: GI. The essentials: (§2)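 Pure volatile compounds (purity >95%; one at 90%) were tested against B. cereus ATCC 11778. The strain was grown at 30 °C in nutrient broth for 24 h, then subcultured for 18 h. Optical density was read in a Bioscreen C every 24 h for 72 h, with 10% Tween 80 as the control.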

Test [10] has as its system Salmonella typhimurium. Description: Antimicrobial activity against Salmonella enterica subsp. enterica serovar Typhimurium ATCC 14028 assessed as growth inhibition rate at 143.24 mg/l after 72 hr by spectrophotometry. Particulars: ATCC 14028, 72 h, read-out: GI. The essentials:
(§3)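 Salmonella Typhimurium ATCC 14028 grown in nutrient broth at 30 °C, precultured 24 h, then subcultured 1:100 for 18 h before testing. Single volatile compounds (>95% pure) were added. OD was read every 24 h over 72 h in a Bioscreen C, with 10% Tween 80 as the comparison control.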

Test [11] relates to Staphylococcus aureus. Description: Antimicrobial activity against Staphylococcus aureus ATCC 25923 assessed as growth inhibition rate at 143.24 mg/l after 72 hr by spectrophotometry. Particulars: ATCC 25923, 72 h, read-out: GI.
The subject of test [12] is Listeria monocytogenes. The experiment in a line: Antimicrobial activity against Listeria monocytogenes ATCC 19111 assessed as growth inhibition rate at 143.24 mg/l after 72 hr by spectrophotometry. Particulars: ATCC 19111, 72 h, read-out: GI. The method in brief: (§4)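 L. monocytogenes was grown at 30 °C in tryptic soy broth, subcultured for 18 h, and exposed to pure volatile compounds (>95% purity). Growth was followed by Bioscreen C optical density every 24 h for 72 h against a 10% Tween 80 control.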

The test system of test [13] is Listeria monocytogenes. The experiment in a line: Antimicrobial activity against Listeria monocytogenes ATCC 19111 assessed as growth inhibition rate at 4.64 mg/l after 72 hr by spectrophotometry. The conditions noted are these: ATCC 19111, 72 h, read-out: GI. The essentials:
as §4

The subject of test [14] is Escherichia coli. The experiment in a line: Antimicrobial activity against Escherichia coli O157:H7 ATCC 43894 assessed as growth inhibition rate at 4.64 mg/l after 72 hr by spectrophotometry. Particulars: O157:H7 ATCC 43894, 72 h, read-out: GI.
Test [15] has as its system Staphylococcus aureus. Description: Antimicrobial activity against Staphylococcus aureus ATCC 25923 assessed as growth inhibition rate at 4.64 mg/l after 72 hr by spectrophotometry. Particulars: ATCC 25923, 72 h, read-out: GI.
In test [16] the test system is Vibrio parahaemolyticus. The experiment in a line: Antimicrobial activity against Vibrio parahaemolyticus ATCC 33844 assessed as growth inhibition rate at 4.64 mg/l after 72 hr by spectrophotometry. Particulars: ATCC 33844, 72 h, read-out: GI.
Test [17] has as its system Bacillus cereus. Description: Antimicrobial activity against Bacillus cereus ATCC 11778 assessed as growth inhibition rate at 4.64 mg/l after 72 hr by spectrophotometry. The conditions noted are these: ATCC 11778, 72 h, read-out: GI. The method in brief:
as §2

Test [18] relates to Salmonella typhimurium. The experiment in a line: Antimicrobial activity against Salmonella enterica subsp. enterica serovar Typhimurium ATCC 14028 assessed as growth inhibition rate at 4.64 mg/l after 72 hr by spectrophotometry. The conditions noted are these: ATCC 14028, 72 h, read-out: GI. The essentials: as §3

In the case of `CC=O`, the inhibition of growth at 1.2 µg/mL was found to be 5.3% in test [1]; 15.4% in [2]; 1.2% in test [3]; 10% in [4]; 2.8% in [5]; 11.1% in [6].
In the case of `C=C1CC[C@@H]2[C@H]([C@@H]3[C@H](C)CC[C@@H]13)C2(C)C` [(-)-AROMADENDRENE II], the inhibition of growth at 143.24 µg/mL in [7] worked out at 45.6%; in test [8] it was 24.2%; in test [9] it was 72.3%; in test [10], 36.4%; in [11] it was 61.5%; in test [12] it was 28%.
Take `C[C@@H]1CC[C@@H]2[C@@H]1[C@H]1[C@@H](CC[C@@]2(C)O)C1(C)C` [GLOBULOL]: the inhibition of growth at 4.64 µg/mL in test [13] is 6.3%; in [14], 0%; in test [15] it was 8.3%; in test [16] it was 0%; in [17], 1.9%; in test [18] it was 0.8%.
